# Source: PubChem BioAssay (several laboratories)
# Hits are enriched below; roughly 1.1% of the tested compounds scored in any of these assays.
# iPSC survival up: increases survival of single human iPS cells. hiPSC single-cell survival, ATPlite luminescence; 100% = ROCK inhibitor wells, 0% = DMSO. AID 602274. survival enhancement, % at 20 µM. 360,000 compounds, 0.044% hits; in the data active means survival enhancement above about 18%;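 further: cells exposed to compounds for 16 hours before the ATP read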
# SENP1 inh: SENP1 (human) catalytic domain inhibition; Q9P0U3; 360,000 compounds, 0.21% hits; recombinant SENP1 catalytic domain, CyPet-SUMO1-YPet FRET cleavage; AID 624204; inhibition, % at 10 µM;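 active means inhibition at least 30% at 10 µM, raw YFP signal under a set limit, fluorescence ratio 0.5 to 1.5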;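 further: 0% = enzyme with DMSO and 100% = no enzyme wells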
# Target sequence (Q9P0U3 419-644 limits assumed): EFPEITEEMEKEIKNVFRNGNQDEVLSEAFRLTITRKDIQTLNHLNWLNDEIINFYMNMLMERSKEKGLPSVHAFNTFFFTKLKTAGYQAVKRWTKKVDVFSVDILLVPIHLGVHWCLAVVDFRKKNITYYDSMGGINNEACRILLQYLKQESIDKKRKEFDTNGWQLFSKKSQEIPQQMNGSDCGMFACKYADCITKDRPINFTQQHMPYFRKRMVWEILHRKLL
#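 material = recombinant human SENP1 catalytic domain, His6-tagged | quantity = 20 pM enzyme | reagent = 25 nM SUMO1 FRET substrate | compound dosing = 10 µM single point, 0.5% DMSO | timing = 50 min enzyme reaction, room temperature, light-protected | detection = FRET, CFP and YFP emission | control set = no-enzyme low, enzyme-DMSO high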
# ABCB6 inh 2: blocks the human ABCB6 transporter | K562-ABCB6 porphyrin accumulation, flow cytometry, 1 h; stronger effect = lower value | fluorescence ratio to DMSO, % at 10 µM | 360,000 compounds, 0.19% hits | AID 602162;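 active means fluorescence ratio to DMSO below 75%, the collection mean minus 3 SD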;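 further: signal is porphyrin accumulated inside mitochondria; 100% equals median channel fluorescence of DMSO control wells; lower ratio means ABCB6 inhibition with less porphyrin fluorescence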
# FAS TE block: inhibitors of human fatty acid synthase thioesterase domain | P49327 | recombinant FAS-TE, OMFH fluorogenic substrate, fluorescence endpoint | inhibition, % at 15 µM | 360,000 compounds, 0.67% hits;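 active means compounds whose normalised, plate-corrected inhibition of enzyme fluorescence in the single-dose primary screen is 50% or more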;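 further: 0% = DMSO with enzyme and 100% = substrate without enzyme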
# FAS-TE conf: FAS thioesterase (human) inhibition, confirmation | shares compounds with FAS TE block | inhibition, % at 15 µM | 2,300 compounds, 45% hits | recombinant FAS-TE, OMFH fluorogenic substrate, fluorescence | AID 624325;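 active means compounds inhibiting the enzyme by at least 50% at 15 µM in any one of the replicates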;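 further: 0% = enzyme with DMSO only and 100% = wells lacking enzyme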
# Numbers without * were called inactive; . = no result shown.
SMILES,iPSC survival up,SENP1 inh,ABCB6 inh 2,FAS TE block,FAS-TE conf
N#C/C(=C/c1cn[nH]c1-c1ccc(Br)cc1)C(=O)O,0,-20,99,2,.
O=[N+]([O-])c1cccc(-c2ccc(SCc3cccnc3)nn2)c1,2,1,98,53*,58*
C=CCN(CC=C)S(=O)(=O)c1ccc(NC(=S)NC(=O)/C=C/c2ccccc2)cc1,1,2,197,57*,10
Cc1cc(/C=N/n2c(COc3ccccc3)nc3ccccc3c2=O)c(O)c([N+](=O)[O-])c1,0,20,102,60*,9
O=C(OCc1csc(Nc2ccccc2)n1)c1ccc(Cl)cc1,1,-2,102,52*,14
CC(NC(=O)COC(=O)c1cc([N+](=O)[O-])ccc1N1CCOCC1)c1ccc(F)cc1 (stereo not drawn),0,2,99,82*,84*
CC(C)(C)N(Cc1ccccc1)C(=O)COC(=O)c1ccc([N+](=O)[O-])o1,-2,-1,95,50*,52*
O=S(=O)(c1ccccc1)N1CC2CC(Br)C(Br)CC21 (stereo not drawn),-2,1,84,9,.
CC(=O)OCCCNc1cc(Sc2ccc(Cl)cc2)c2nonc2c1[N+](=O)[O-],-1,-14,103,62*,25
COc1cccc(N2CCN(CC(=O)NC(=O)NC3CCCCC3)CC2)c1,2,3,97,-1,.
CCOC(=O)CC(NC(=O)c1cc2ccccc2oc1=O)c1cccc([N+](=O)[O-])c1 (stereo not drawn),1,-2,97,50*,55*
O=C1NC(Cc2ccc(O)cc2)c2nc3ccc(Cl)cc3c(=O)n2-c2cc3ccccc3cc21 (stereo not drawn),-2,-1,95,19,.
CCN1C(=O)[C@H]2[C@@H](c3ccc(-c4ccccc4)cc3)N[C@@](Cc3ccccc3)(C(=O)OC)[C@H]2C1=O,-3,1,93,37,.
O=c1[nH]c2cc([N+](=O)[O-])c([N+](=O)[O-])cc2[nH]c1=O,0,5,92,66*,73*
O=C(CN(C(=O)c1ccc(Cl)cc1)C1CCCCC1)Nc1ccc(Cl)c([N+](=O)[O-])c1,-1,-1,98,76*,12
Cc1nn(C2CCS(=O)(=O)C2)c(C)c1CN(C)C(=O)c1ccc(S(=O)(=O)N(C)C)cc1 (stereo not drawn),0,-3,92,-5,.
CC(C)N1CCc2c(sc(NC(=O)c3ccc([N+](=O)[O-])o3)c2C(N)=O)C1,0,-7,98,60*,71*
Cc1ccc(-c2[nH]ncc2CN2CCN(C(=O)c3cccs3)CC2)cc1C,0,1,92,8,.
Nc1ccccc1N1C(=O)c2cccc3cccc(c23)C1=O,0,-48,99,-7,.
Cc1ccc([N+](=O)[O-])cc1NC(=O)CCSc1ccc(Cl)cc1,0,1,99,66*,62*
O=S(=O)(Nc1nnc(C2CCCCC2)s1)c1ccc(F)cc1,0,2,93,0,.
O=C(CSc1nc2nn(-c3ccccc3)c(=O)c-2c2n1CCCCC2)Nc1cccc(F)c1,0,0,100,50,.
CN(C)CC1(C)Cc2ccsc2C1O (stereo not drawn),4,1,102,-5,.
CC1CCCC(N2CCN(C(=O)c3ccc([N+](=O)[O-])cc3)CC2)C1 (stereo not drawn),1,1,96,13,.
Cc1cccc(NC(=O)CN(CC2CCCO2)C(=O)c2oc3ccccc3c2C)c1C (stereo not drawn),0,-3,95,3,.
SMILES,iPSC survival up,SENP1 inh,ABCB6 inh 2,FAS TE block,FAS-TE conf
CC1CC(C)CN(C(=O)CN(C)S(=O)(=O)c2ccc3c(c2)c(=O)n(C)c(=O)n3C)C1 (stereo not drawn),0,0,96,0,.
N#Cc1nc(COc2ccccc2)oc1N1CCCCCC1,1,4,103,18,.
CCOc1ccc(-c2ccc(NS(=O)(=O)c3cc([N+](=O)[O-])c(C)c([N+](=O)[O-])c3)cc2)nn1,0,0,107,84*,83*
CCN(C[C@H]1N[C@@](Cc2ccccc2)(C(=O)OC)[C@H]2C(=O)N(C)C(=O)[C@@H]12)S(=O)(=O)c1ccc(-c2ccccc2)cc1,0,0,96,52*,33
CC(C)(C)NC(=O)C1c2ccccc2OCC(=O)N1Cc1ccccn1 (stereo not drawn),0,0,95,-13,.
O=S(=O)(c1ccccc1)c1nnn2c1nc(NC1CCN(Cc3ccccc3)CC1)c1cc(Cl)ccc12,0,-22,116,80*,6
CC(=O)n1c2ccccc2c2nc3ccccc3nc21,0,-1,101,2,.
CC(C)[C@H](NC(=O)c1ccccc1)C(=O)NC1=NCCS1,5,1,102,-11,.
COc1ccc(CCNC(=O)c2nn(C)c3c2CS(=O)(=O)c2ccccc2-3)c(OC)c1,0,3,97,11,.
CCOC(=O)/C(=N\Nc1ccc(Cl)cc1)Sc1nnc(-c2ccc(OC)cc2)n1C,0,0,105,1,.
COc1cccc(CN2CC(C(=O)NCCN3CCOC3=O)CCC2=O)c1 (stereo not drawn),0,2,101,-4,.
Cc1ccc2nc3n(c(=O)c2c1)-c1cc2ccccc2cc1C(=O)NC3Cc1ccccc1 (stereo not drawn),3,-2,91,91*,2
CCCC(=O)N(C1CC(C)C(C#N)(C#N)C1(C#N)C#N)N(C)C (stereo not drawn),10,4,96,62*,68*
CN(CC(=O)Nc1ccccc1Cl)C(=O)COC(=O)c1ccc([N+](=O)[O-])cc1Cl,0,-1,101,10,.
Cc1ccc2c(Cl)cc(Cl)c(OCC(=O)Nc3cc(S(=O)(=O)N(C)C)ccc3C)c2n1,1,-1,94,52*,2
Cc1cccc(OCC(=O)N/N=C/c2cc([N+](=O)[O-])ccc2N2CCOCC2)c1,-2,-5,96,66*,57*
O=C(/C=C/c1cccs1)N1CCC2(CC1)Oc1ccc(Cl)cc1C(=O)C21CC(c2ccc(Cl)cc2)=NO1 (stereo not drawn),-3,1,91,50*,12
C[C@H](CO)N1C[C@H](C)[C@@H](CN(C)Cc2ccccc2)Oc2c(NS(=O)(=O)c3ccc(F)cc3)cccc2C1=O,-2,0,93,-7,.
COc1ccc(/C=C2\SC(=O)N(CCNC(=O)C3CCN(S(=O)(=O)c4cccs4)CC3)C2=O)cc1,-1,1,98,54*,16
CCN(C(=O)COC(=O)c1cc([N+](=O)[O-])ccc1N1CCOCC1)C1CCCCC1,0,3,93,86*,92*
